Test results taken from publication PMC5102769 (Neurobiology of disease, 2016).
Like-named read-outs stand apart in the source and are kept apart here.

Molecular target: T1, ENT1 (Mus musculus, UniProt Q9JIM1)
T1 sequence (Q9JIM1 1-460): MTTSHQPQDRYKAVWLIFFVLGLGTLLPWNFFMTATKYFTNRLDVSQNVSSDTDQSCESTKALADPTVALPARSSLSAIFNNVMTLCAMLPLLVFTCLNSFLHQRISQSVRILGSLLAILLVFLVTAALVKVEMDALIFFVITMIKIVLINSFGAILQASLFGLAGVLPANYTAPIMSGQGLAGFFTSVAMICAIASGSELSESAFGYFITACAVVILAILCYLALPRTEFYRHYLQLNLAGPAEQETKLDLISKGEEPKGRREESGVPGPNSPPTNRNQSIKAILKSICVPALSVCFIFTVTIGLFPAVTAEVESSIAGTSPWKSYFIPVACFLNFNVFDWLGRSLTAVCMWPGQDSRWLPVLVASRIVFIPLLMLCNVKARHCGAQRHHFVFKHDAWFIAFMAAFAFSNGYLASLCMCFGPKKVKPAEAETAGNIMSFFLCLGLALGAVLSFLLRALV
Type: binding
Conditions: striatum; for Kd: read-out: KD (affinity)
In short: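 Striata from 12-month-old heterozygous zQ175 and WT littermate mice were homogenized in 50 mM Tris-HCl pH 7.4 with protease inhibitors, then membranes were pelleted at 100,000 g (45 min, 4°C) and washed twice. Membranes (0.2 mg protein/ml) were incubated with increasing [3H]NBTI in 50 mM Tris-HCl pH 7.4 with 2 I.U./ml adenosine deaminase. Unlabeled NBTI defined non-specific binding. Bound ligand was separated by rapid filtration and counted by scintillation. n = 8–10/group, means ± S.E.M.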

- Bmax (number of binding sites) (WT littermates of zQ175 mice): 0.27 ± 0.03 pmol/mg of protein
- Kd (WT littermates of zQ175 mice): 0.11 ± 0.01 nM
- Kd (zQ175 mice (HET, 12-month old)): 0.11 ± 0.03 nM
- Bmax (number of binding sites) (zQ175 mice (HET, 12-month old)): 0.35 ± 0.02 pmol/mg protein
SMILES: O=[N+]([O-])c1ccc(CSc2ncnc3c2ncn3[C@@H]2O[C@H](CO)[C@@H](O)[C@H]2O)cc1 [[^3H]NBTI, [^3H]-S-(4-Nitrobenzyl)-6-thioinosine]
